Key:
NC•SL2 = assay: NC–RNA inhibition: ligand added to preformed NC•SL2 complex, ESI-FTMS; type: binding, HIV-1; details: 0.35–17.5 µM ligand added to preformed complex
NC•SL3 = assay: NC–RNA inhibition: ligand added to preformed NC•SL3 complex, ESI-FTMS; type: binding, HIV-1; details: for ligand effect on NC•SL3 complex: 0.35–17.5 µM ligand added to preformed complex
NC•SL4 = assay: NC–RNA inhibition: ligand added to preformed NC•SL4 complex, ESI-FTMS; type: binding, HIV-1; details: 0.35–17.5 µM ligand added to preformed complex
Outline: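 NC was expressed in E. coli BL21(DE3)-pLysE and purified non-denaturing, with two Zn2+ confirmed by MS. It was mixed equimolar with refolded hairpin (SL4 stem extended by three base pairs) for 15 min at room temperature, forming a 1:1 complex. Ligand (0.35–17.5 µM) was added to ~3.5 µM complex in 100 mM ammonium acetate pH 7.5, then read by negative-ion ESI-FTMS. IC50 at 0.5 fractional occupancy, from competition-isotherm fit, triplicate.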

SL2 = assay: Multiplexed binding assay, ternary ligand mixture added to SL2, ESI-FTMS; parameters: species or system HIV-1; details: ternary mixture of vancomycin, mitoxantrone and neomycin B; negative control
Outline: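 SL2 hairpin (HIV-1 NL4-3 sequence), desalted in 100 mM ammonium acetate pH 7.5, heated 95°C 3 min, ice-cooled. Equimolar mix of up to three ligands added stepwise to 0.35 µM final RNA, giving 0.35–17.5 µM total ligand. Incubated 15 min at room temperature. Analysed by 2-propanol-assisted nanospray ESI-FTMS (7 T, negative ion). Species quantified from signal intensities divided by charge state.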

CN(C)[C@@H]1C(O)=C(C(N)=O)C(=O)[C@@]2(O)C(O)=C3C(=O)c4c(O)ccc(Cl)c4[C@@](C)(O)[C@H]3C[C@@H]12 [Chlorotetracycline, chlorotetracycline]
ligand effect on NC•SL2 complex (NC•SL2): No Effect
ligand effect on NC•SL3 complex (NC•SL3): No Effect
ligand effect on NC•SL4 complex (NC•SL4): No Effect

CN[C@H](CC(C)C)C(=O)N[C@H]1C(=O)N[C@@H](CC(N)=O)C(=O)N[C@H]2C(=O)N[C@H]3C(=O)N[C@H](C(=O)N[C@H](C(=O)O)c4cc(O)cc(O)c4-c4cc3ccc4O)[C@H](O)c3ccc(c(Cl)c3)Oc3cc2cc(c3O[C@@H]2O[C@H](CO)[C@@H](O)[C@H](O)[C@H]2O[C@H]2C[C@](C)(N)[C@H](O)[C@H](C)O2)Oc2ccc(cc2Cl)[C@H]1O [vancomycin]
binding to SL2 in multiplexed assay (SL2): no binding was observed

O=C1c2c(O)ccc(O)c2C(=O)c2c(NCCNCCO)ccc(NCCNCCO)c21 [Mitoxantrone, mitoxantrone]
ligand effect on NC•SL3 complex (NC•SL3): no detectable signs of dissociation
equivalents of ligand bound to NC•SL3 complex (ternary species) (NC•SL3; 5-fold addition of ligand): up to three

Cn1cc(NC(=O)c2cc(NC(=O)c3cc(NC=O)cn3C)cn2C)cc1C(=O)NCCC(=N)N [Distamycin A, distamycin A]
ligand effect on NC•SL2 complex (NC•SL2): No Effect
ligand effect on NC•SL4 complex (NC•SL4): No Effect

From article PMC1390681 (Nucleic Acids Research, 2006)
